Bioassay records as filed in PubChem BioAssay.
The list is not random: actives were taken first. Their share in the collection is about 1.2%.
IDE inh: inhibits human insulin-degrading enzyme in HEK cells; P14735; FAbetaB cleavage, fluorescence polarization; inhibition, % at 5.59 µM; 320,000 tested, 0.41% active;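 active = percent inhibition above the average of all tested compounds plus 3 SD, set per screening campaign, cut at about 16% in these data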;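 also: IDE supplied by intact live HEK cells; FP after avidin binding of uncleaved biotin substrate so inhibition keeps polarization high; 0% = DMSO wells and 100% = 60 µM reference IDE inhibitor Ii1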
IDE act: boosts human insulin-degrading enzyme activity in HEK cells. 340,000 tested, 0.073% active. P14735. activation, % at 5.96 µM. FAbeta-B cleavage, fluorescence polarization; 0% vehicle, 100% cell-free pure enzyme wells;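 active = activation above the mean of all tested compounds plus 3 SD, set per screening campaign, cut at about 17% in these data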
ARFGAP1 inhibitor: inhibitors of rat ARFGAP1; Q62848; Arfgap1-stimulated ARF1 GTP hydrolysis, GDP FP detection; inhibition, % at 16.5 µM; 360,000 tested, 0.26% active; AID 651572;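 active = inhibition above a per-plate limit, mean inhibition of low control wells plus 3 SD, cut at about 25% in these data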;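 also: 0% = DMSO wells with enzyme and 100% = wells lacking Arfgap1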
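System: truncated rat Arfgap1 GAP domain / Medium: HEPES-based buffer, pH 7.5 / Also added: N-terminally truncated human ARF1-GTP substrate / Incubation: enzyme reaction 120 min at 25 °C after 20 min preincubation / Measured by: FP of antibody-bound GDP Alexa 633 tracer, ex 620/em 688 nm / Replicates: singlicate, each compound tested once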
ASAP1 inh: blocks human ASAP1-stimulated Arf1 GTP hydrolysis; Q9ULH1; GDP FP detection; inhibition, % at 16.5 µM; 360,000 tested, 0.19% active; AID 624377; in the data active = inhibition above about 25%;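 also: 0% = vehicle with enzyme and substrate and 100% = no enzyme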
PREPL inhibitor: inhibitors of human prolyl oligopeptidase-like enzyme PREPL. 320,000 tested, 0.68% active. inhibition, % at 5.96 µM. recombinant PREPL, fluorescence polarization activity-based probe. Q4J6C6; in the data active = inhibition above about 43%;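 also: 0% = enzyme with DMSO and 100% = wells lacking enzyme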
ASAP1 inh confirm: confirmation of human ASAP1 inhibitors. shares compounds with ASAP1 inh. ASAP1-stimulated Arf1 GTPase, GDP fluorescence polarization. inhibition, % at 16.5 µM. 620 tested, 37% active. AID 624431;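 active = mean inhibition over triplicates exceeds the hit threshold derived for the earlier primary screening run, cut at about 25% in these data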
Starred values were filed as active, the others as inactive; nt = not tested or not shown.

SMILES	IDE inh	IDE act	ARFGAP1 inhibitor	ASAP1 inh	PREPL inhibitor	ASAP1 inh confirm
O=S(=O)(c1ccccc1)N1CCCc2nc(-c3ccc(F)cc3)ccc21	nt	nt	11	6	nt	nt
O=C(O)COc1ccccc1/C=N/NC(=O)Cc1csc(Nc2cccc(C(F)(F)F)c2)n1	3	nt	22	37*	-6	6
COc1ccc(OC)c(C(C(=O)NC2CCCCC2)N(Cc2ccco2)C(=O)c2ccccn2)c1 (configuration not stated)	7	-3	2	26*	8	-1
CC(NC(=O)c1ccc(CS(=O)(=O)c2ccc(Cl)cc2)o1)c1ccc2c(c1)OCCO2 (configuration not stated)	1	3	5	27*	-6	3
c1ccc(C2(CN3CCNC[C@@H]3CC3CCCCC3)CC2)cc1	0	-1	-3	-1	6	nt
O=c1c2ccccc2sn1-c1ccc(S(=O)(=O)N2CCCCC2)cc1	-23	-45	7	25*	-2	8
CCc1ccc(CCOc2ccc(CC3SC(=O)NC3=O)cc2)nc1 (configuration not stated)	3	4	12	25*	-12	3
O=C(NN=C1C2CC3CC(C2)CC1C3)c1ccncc1	2	1	-4	18	3	nt
COc1ccc(-c2c(-c3ccc(OCC(=O)NN)cc3O)n[nH]c2C)cc1OC	-10	-3	6	-15	10	nt
O=C(COc1c(F)c(F)c(C(F)(F)F)c(F)c1F)Nc1ccc(N2CCOCC2)c(Cl)c1	-5	6	6	25*	2	7
CC(=O)NCCNc1nc2cc(-c3ccccc3)sc2c(=O)n1C	nt	nt	-4	28*	nt	5
Nc1ccc2nc(-c3ccc(-c4nc5ccc(N)cc5[nH]4)cc3)[nH]c2c1	4	nt	24	2	20	nt
COc1ccc(C=NNC(=S)NN=Cc2ccc(OC)c(OC)c2)cc1OC	nt	3	44*	34*	nt	59*
O=C(NCc1ccccc1CN1CCCC1)C1CCN(C(=O)c2ccc(F)cc2)CC1	-6	3	8	-6	20	nt
Cc1cc(/C=N/NC(=O)Cn2c3ccccc3c(=O)c3ccccc32)c(C)n1-c1ccccc1	1	-3	20	25*	-28	7
COc1ccc(C(=O)Nc2nc3cc4c(cc3s2)OCO4)c(OC)c1	6	11	8	31*	7	41*
N#C/C(=C\c1ccc([N+](=O)[O-])o1)c1nc2ccccc2[nH]1	9	nt	-4	29*	14	22
Cc1cc(C)c2c(c1)NC(C(=O)O)C1CC=CC21 (configuration not stated)	0	3	30*	38*	25	35*
CC(/C=C/c1ccccc1)=N\NC(=O)CNC(=O)c1ccccc1Cl	4	-5	1	25*	7	5
O=C(CSc1nn(-c2ccccc2)c(=S)s1)Nc1ncccn1	-1	7	12	26*	12	44*
c1ccc(N2CCN(c3cnc4ccccc4n3)CC2)cc1	3	-6	5	-7	37	nt
COc1ccc(Nc2ccnc3ccccc23)cc1	1	9	3	3	8	nt
CCN1CCN(Cc2ccc(NC(=O)c3cc(NC(=O)c4ccc5n[nH]nc5c4)cc(OC)c3)cc2C(F)(F)F)CC1	-4	-2	9	23	-26	nt
Cc1cc([N+](=O)[O-])nn1CC(=O)NCCCN1CCOCC1	5	-1	-3	-7	2	nt
CN(CC(=O)Nc1ccc2c(c1)OCCO2)Cc1nc2ccccc2c(=O)[nH]1	0	0	4	-7	3	nt
C[C@H]1COC(=O)[C@H](Cc2ccc(F)cc2)CC/C=C/C[C@@H](CC(=O)N[C@@H](CO)Cc2ccccc2)C(=O)N1	-3	1	1	5	41	nt
COc1cccc(-c2cnc3c(NC=O)cc(-c4ccc(N5CCN(C)CC5)cc4)cn23)c1	nt	nt	18	36*	nt	76*
Cc1ccc(OCC(=O)NCCc2c[nH]c3ccccc23)cc1	5	3	6	8	-6	nt
Cc1cc(C(=O)COC(=O)CC(NC(N)=O)c2ccc(Cl)cc2)c(C)n1C (configuration not stated)	3	4	8	4	12	nt
Cc1nn(-c2ccccc2)c(N2CCCC2)c1/C=N/NC(=S)Nc1ccc(F)cc1	7	10	1	27*	13	8
